Measured values: ChEMBL document CHEMBL1152820, “Plasmid-encoded ACC-4, an extended-spectrum cephalosporinase variant from Escherichia coli” (Antimicrob Agents Chemother, 2007)
≈ marks a conversion by molar mass, not a printed value.

B1: Beta-lactamase ACC-4 (Escherichia coli), A4ZYU9 (protein)
chain: MQNTLKLLSVITCLAATVQGALAANIDESKIKDTVDDLIQPLMQKNNIPGMSVAVTVNGKNYIYNYGLAAKQPQQPVTENTLFEVGSLSKTFAATLASYAQVSGKLSLDQSVSHYVPELRGSSFDHVSVLNVGTHTSGLQLFMPEDIKNTTQLMAYLKAWKPADAAGTHRVYSNIGTGLLGMIAAKSLGVSYEDAIEKTLLPQLGMHHSYLKVPADQMENYAWGYNKKDEPVHGNMEILGNEAYGIKTTSSDLLRYVQANMGQLKLDANAKMQQALTATHTGYFKSGEITQDLMWEQLPYPVSLPNLLTGNDMAMTKSVATPIVPPLPPQENVWINKTGSTNGFGAYIAFVPAKKMGIVMLANKNYSIDQRVTVAYKILSSLEGNK

Columns and labels:
Beta-lactamase ACC-4 = target: T1, Beta-lactamase ACC-4 (Escherichia coli, UniProt A4ZYU9); test: Inhibition of Escherichia coli beta-lactamase ACC4
T1 sequence (A4ZYU9 whole entry): B1 chain
Procedure, shortened: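 ACC-4 from mid-log E. coli(pS18-d): sonicated, ultracentrifuged, Q-Sepharose flowthrough then S-Sepharose (0–0.6 M NaCl gradient, phosphate pH 6.8), >95% pure by SDS-PAGE.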

Escherichia coli [1] = test: Antimicrobial activity against Escherichia coli MC4100 harboring pB-acc1 plasmid by agar dilution technique; assay type: functional
Escherichia coli [2] = test: Antimicrobial activity against Escherichia coli MC4100 harboring pB-acc4 plasmid by agar dilution technique; assay type: functional
Escherichia coli [3] = test: Antimicrobial activity against Escherichia coli MC4100 harboring pACYC184 plasmid by agar dilution technique; assay type: functional
Escherichia coli [4] = test: Antimicrobial activity against Escherichia coli MC4100 harboring pA-acc1 plasmid by agar dilution technique; assay type: functional
Escherichia coli [5] = test: Antimicrobial activity against Escherichia coli MC4100 harboring pA-acc4 plasmid by agar dilution technique; assay type: functional
Escherichia coli [6] = test: Antimicrobial activity against Escherichia coli MC4100 harboring pBCSK plasmid by agar dilution technique; assay type: functional
Hafnia alvei [7] = test: Activity of Hafnia alvei beta-lactamase ACC-1 assessed as nmol of compound hydrolysis per ug of protein
Hafnia alvei [8] = test: Ratio of Vmax to Km for Hafnia alvei beta-lactamase ACC-1
Hafnia alvei [9] = test: Activity of Hafnia alvei beta-lactamase ACC-1
[10] = substrate: CO/N=C(\C(=O)N[C@@H]1C(=O)N2C(C(=O)O)=C(COC(C)=O)CS[C@H]12)c1csc(N)n1; test: (§1) Activity of Escherichia coli beta-lactamase ACC4 by UV spectrophotometry
Procedure, shortened: (§2)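 ACC-4 purified from E. coli carrying pS18-d, grown to mid-log in broth with 100 μg/ml ampicillin. Sonicated, then Q-Sepharose and S-Sepharose chromatography (NaCl 0 to 0.6 M, phosphate pH 6.8), >95% pure. Substrate hydrolysis at 30°C, pH 7.0, followed by UV spectrophotometry. kcat and Km are means of four independent measurements.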

[11] = substrate: CCN1CCN(C(=O)N[C@@H](C(=O)N[C@@H]2C(=O)N3[C@@H]2SC(C)(C)[C@@H]3C(=O)O)c2ccccc2)C(=O)C1=O; test: as §1; procedure, shortened: as §2
[12] = substrate: CC(=O)OCC1=C(C(=O)O)N2C(=O)[C@@H](NC(=O)Cc3cccs3)[C@H]2SC1; test: as §1; procedure, shortened: as §2
[13] = substrate: CO[C@@]1(NC(=O)Cc2cccs2)C(=O)N2C(C(=O)O)=C(COC(N)=O)CS[C@@H]21; test: as §1; procedure, shortened: as §2
[14] = substrate: CC1(C)S[C@@H]2[C@H](NC(=O)Cc3ccccc3)C(=O)N2[C@H]1C(=O)O; test: as §1; procedure, shortened: as §2
[15] = substrate: CO/N=C(\C(=O)N[C@@H]1C(=O)N2C(C(=O)[O-])=C(C[N+]3(C)CCCC3)CS[C@H]12)c1csc(N)n1; test: as §1; procedure, shortened: as §2
[16] = substrate: CC(C)(O/N=C(\C(=O)N[C@@H]1C(=O)N2C(C(=O)[O-])=C(C[n+]3ccccc3)CS[C@H]12)c1csc(N)n1)C(=O)O; test: as §1; procedure, shortened: as §2
[17] = substrate: CO/N=C(\C(=O)N[C@@H]1C(=O)N2C(C(=O)O)=C(COC(C)=O)CS[C@H]12)c1csc(N)n1; test: (§3) Ratio of Kcat to Km for Escherichia coli beta-lactamase ACC4 by UV spectrophotometry; procedure, shortened: as §2
[18] = substrate: CCN1CCN(C(=O)N[C@@H](C(=O)N[C@@H]2C(=O)N3[C@@H]2SC(C)(C)[C@@H]3C(=O)O)c2ccccc2)C(=O)C1=O; test: as §3; procedure, shortened: as §2
[19] = substrate: CC(=O)OCC1=C(C(=O)O)N2C(=O)[C@@H](NC(=O)Cc3cccs3)[C@H]2SC1; test: as §3; procedure, shortened: as §2
[20] = substrate: CC1(C)S[C@@H]2[C@H](NC(=O)Cc3ccccc3)C(=O)N2[C@H]1C(=O)O; test: as §3; procedure, shortened: as §2
[21] = substrate: CO/N=C(\C(=O)N[C@@H]1C(=O)N2C(C(=O)[O-])=C(C[N+]3(C)CCCC3)CS[C@H]12)c1csc(N)n1; test: as §3; procedure, shortened: as §2
[22] = substrate: CC(C)(O/N=C(\C(=O)N[C@@H]1C(=O)N2C(C(=O)[O-])=C(C[n+]3ccccc3)CS[C@H]12)c1csc(N)n1)C(=O)O; test: as §3; procedure, shortened: as §2

Row | Molecule | MIC (Escherichia coli [1]) [µg/mL] | MIC (Escherichia coli [2]) [µg/mL] | MIC (Escherichia coli [3]) [µg/mL] | MIC (Escherichia coli [4]) [µg/mL] | MIC (Escherichia coli [5]) [µg/mL] | MIC (Escherichia coli [6]) [µg/mL] | also measured
1 | Cc1onc(-c2ccccc2Cl)c1C(=O)N[C@@H]1C(=O)N2[C@@H]1SC(C)(C)[C@@H]2C(=O)O [CLOXACILLIN] | – | – | – | – | – | – | IC50 (Beta-lactamase ACC-4): 26 nM
2 | C[C@]1(/C=C\C#N)[C@H](C(=O)O)N2C(=O)C[C@H]2S1(=O)=O | – | – | – | – | – | – | IC50 (Beta-lactamase ACC-4): 10300 nM
3 | CO[C@@]1(NC(=O)C2SC(=C(C(N)=O)C(=O)O)S2)C(=O)N2C(C(=O)O)=C(CSc3nnnn3C)CS[C@@H]21 (stereo partly drawn) [CEFOTETAN] | 1 (≈ 1.74 µM) | 1 (≈ 1.74 µM) | 0.5 (≈ 0.869 µM) | 1 (≈ 1.74 µM) | 1 (≈ 1.74 µM) | 0.5 (≈ 0.869 µM) | –
4 | CC(C)(O/N=C(\C(=O)N[C@@H]1C(=O)N2C(C(=O)[O-])=C(C[n+]3ccccc3)CS[C@H]12)c1csc(N)n1)C(=O)O [CEFTAZIDIME] | 128 (≈ 234 µM) | 512 (≈ 937 µM) | 0.25 (≈ 0.457 µM) | 32 (≈ 58.5 µM) | 256 (≈ 468 µM) | 0.25 (≈ 0.457 µM) | Vmax (Hafnia alvei [7]): < 0.025 nmol/min/µg; Vmax/Km (Hafnia alvei [8]): < 0.01; Km (Hafnia alvei [9]): 17 µM
5 | CO/N=C(\C(=O)N[C@@H]1C(=O)N2C(C(=O)O)=C(COC(N)=O)CS[C@H]12)c1ccco1 [CEFUROXIME] | 128 (≈ 302 µM) | > 512 | 1 (≈ 2.36 µM) | 128 (≈ 302 µM) | > 512 | 1 (≈ 2.36 µM) | –
6 | CCN1CCN(C(=O)N[C@@H](C(=O)N[C@@H]2C(=O)N3[C@@H]2SC(C)(C)[C@@H]3C(=O)O)c2ccccc2)C(=O)C1=O [PIPERACILLIN] | 256 (≈ 495 µM) | 128 (≈ 247 µM) | 0.5 (≈ 0.966 µM) | 64 (≈ 124 µM) | 32 (≈ 61.8 µM) | 0.5 (≈ 0.966 µM) | Vmax (Hafnia alvei [7]): 0.17 nmol/min/µg; Vmax/Km (Hafnia alvei [8]): 0.12; Km (Hafnia alvei [9]): 1.4 µM
7 | CC1(C)S[C@@H]2[C@H](NC(=O)[C@H](N)c3ccc(O)cc3)C(=O)N2[C@H]1C(=O)O [AMOXICILLIN] | > 512 | > 512 | 4 (≈ 10.9 µM) | > 512 | > 512 | 4 (≈ 10.9 µM) | –
8 | CO/N=C(\C(=O)N[C@@H]1C(=O)N2C(C(=O)O)=C(COC(C)=O)CS[C@H]12)c1csc(N)n1 [CEFOTAXIME] | 16 (≈ 35.1 µM) | 64 (≈ 141 µM) | ≤ 0.06 | 8 (≈ 17.6 µM) | 32 (≈ 70.3 µM) | ≤ 0.06 | Vmax (Hafnia alvei [7]): < 0.01 nmol/min/µg
9 | CO/N=C(\C(=O)N[C@@H]1C(=O)N2C(C(=O)O)=C(CSc3nc(=O)c(O)nn3C)CS[C@H]12)c1csc(N)n1 [CEFTRIAXONE] | 32 (≈ 57.7 µM) | 128 (≈ 231 µM) | 0.12 (≈ 0.216 µM) | 16 (≈ 28.9 µM) | 32 (≈ 57.7 µM) | 0.12 (≈ 0.216 µM) | –
10 | CO[C@@]1(NC(=O)Cc2cccs2)C(=O)N2C(C(=O)O)=C(COC(N)=O)CS[C@@H]21 [CEFOXITIN] | 4 (≈ 9.36 µM) | 4 (≈ 9.36 µM) | 2 (≈ 4.68 µM) | 4 (≈ 9.36 µM) | 4 (≈ 9.36 µM) | 2 (≈ 4.68 µM) | Vmax (Hafnia alvei [7]): < 0.002 nmol/min/µg
11 | CC(=O)OCC1=C(C(=O)O)N2C(=O)[C@@H](NC(=O)Cc3cccs3)[C@H]2SC1 [CEPHALOTHIN] | > 512 | > 512 | 2 (≈ 5.04 µM) | > 512 | > 512 | 2 (≈ 5.04 µM) | –
12 | C[C@H]1[C@H](NC(=O)/C(=N\OC(C)(C)C(=O)O)c2csc(N)n2)C(=O)N1S(=O)(=O)O [AZTREONAM] | 1 (≈ 2.3 µM) | 2 (≈ 4.59 µM) | – | 0.5 (≈ 1.15 µM) | 2 (≈ 4.59 µM) | – | IC50 (Beta-lactamase ACC-4): 32 nM
13 | CO/N=C(\C(=O)N[C@@H]1C(=O)N2C(C(=O)[O-])=C(C[N+]3(C)CCCC3)CS[C@H]12)c1csc(N)n1 | 0.12 (≈ 0.25 µM) | 0.25 (≈ 0.52 µM) | – | 0.12 (≈ 0.25 µM) | 0.12 (≈ 0.25 µM) | – | –
14 | N[C@@H](C(=O)N[C@@H]1C(=O)N2C(C(=O)O)=C(Cl)CS[C@H]12)c1ccccc1 [CEFACLOR ANHYDROUS] | > 512 | > 512 | 2 (≈ 5.44 µM) | > 512 | > 512 | 2 (≈ 5.44 µM) | –
15 | B1 | – | – | – | – | – | – | Km [10]: 9.4 µM; kcat [10]: 2.7 s⁻¹; Km [11]: 1.1 µM; kcat [11]: 0.13 s⁻¹; Km [12]: 30 µM; kcat [12]: 96 s⁻¹; kcat [13]: < 0.01 s⁻¹; Km [14]: 3.8 µM; kcat [14]: 0.59 s⁻¹; Km [15]: 73 µM; kcat [15]: 0.14 s⁻¹; Km [16]: 15 µM; kcat [16]: 1.5 s⁻¹; kcat/Km [17]: 290000 M⁻¹ s⁻¹; kcat/Km [18]: 120000 M⁻¹ s⁻¹; kcat/Km [19]: 3.2e+06 M⁻¹ s⁻¹; kcat/Km [20]: 160000 M⁻¹ s⁻¹; kcat/Km [21]: 2000 M⁻¹ s⁻¹; kcat/Km [22]: 100000 M⁻¹ s⁻¹
